Experimental data taken from the array DNA melting data of Ke et al. (doi:10.1101/2024.01.08.574731).

What was measured:
[1] = folding enthalpy; higher = less favourable; fluorescence melt of hairpins on a sequencing array, two-state fit; settings: sodium 0.088 M
In short: (§1)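 Two-state fits, bootstrapped, provided melting temperature and folding enthalpy from Cy3 fluorescence normalised to pre-quench Cy3 and to control constructs. Library hairpins with annealed Cy3 and quencher oligos were imaged on a sequenced MiSeq flow cell in 50 mM Na-HEPES pH 8.0, 25 mM NaCl, at 2.5 °C intervals up to 60 °C. Four replicates were combined with inverse-variance weighting. A 9.35 °C upward shift was applied to fitted temperatures to match UV melts.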

[2] = melting temperature; fluorescence melt of hairpins on a sequencing array, two-state fit, raised by 9.35 °C to match UV melts; settings: sodium 0.088 M
In short: as §1

| Sequence | folding enthalpy [1] [kcal/mol] | Tm [2] [°C] |
| --- | --- | --- |
| CGGTCCCGGAAACGGCCG (((..(((....)))))) | -21.1 | 41.3 |
| GAGCCGGGAAACCGGTTC ((.((((....)))).)) | -34.5 | 55 |
| CACAAGAAATTGTG (((((....))))) | -21.7 | 37.6 |
| GCCTGGCGAAAGCCTAGC ((..(((....)))..)) | -12.8 | 41 |
| GCGGGCAGCCGC ((((....)))) | -16.4 | 63.5 |
| GGGCACGGAAACGTGCTC (.(((((....))))).) | -14.6 | 63.2 |
| GCTCGAGGAAACTCGGGC ((.((((....)))).)) | -38.9 | 59.9 |
| GCGGATTTCCGC ((((....)))) | -22.4 | 64.6 |
| GACGTGGGAAACCACATC ((.((((....)))).)) | -17.4 | 34.5 |
| GCGATGTTTCGC ((((....)))) | -22.9 | 51.4 |
| GCAGAGGGAAACCTCTGC (((((((....))))))) | -46.2 | 67.9 |
| GGCTTTGGAAACAAAGTC (.(((((....))))).) | -39.8 | 48.9 |
| GAGTGACGAAAGTCGCTC (((.(((....))).))) | -38.9 | 64.8 |
| GCCGAGCGAAAGCACAGC ((.(.((....)).).)) | -15.1 | 40.1 |
| GTTCTTGGAAACGAGAAC (((((.(....).))))) | -28.6 | 43.6 |
| GGTCGCGAAAGCGTGACC ((((((....)))..))) | -18.2 | 53.1 |
| GGCTTCCGAAAGGATGCC (((.(((....))).))) | -48.9 | 62 |
| GATCCGGTTCCGGATC ((((((....)))))) | -43 | 62.7 |
| GCGTTTGGAAACAAACAC (.(((((....))))).) | -12.8 | 40.6 |
| GTTTGTGGAAACATGAAC (((..((....))..))) | -21.9 | 31.6 |
| GTGATTTCGAAAGAACAC (((..(((....)))))) | -22.9 | 31.3 |
| GATCATAATTATGATC ((((((....)))))) | -42 | 47.8 |
| GCCCTGGGAAACCGGGGC ((((.((....)).)))) | -43.1 | 66.2 |
| GCTCGCGAAAGCGCAGC ((((((....))).))) | -19.6 | 54.4 |

| Sequence | folding enthalpy [1] [kcal/mol] | Tm [2] [°C] |
| --- | --- | --- |
| GATCGTCACCACGATC ((((((....)))))) | -40.9 | 54 |
| GCGTGGCGAAAGCCCTGC ((..(((....)))..)) | -18.3 | 47.2 |
| GAAAGCGAAAGCTCCTTC ((((((....)))..))) | -10.2 | 31.4 |
| GCGATTGGAAACGATTGC ((.((.(....).)).)) | -26.7 | 36.4 |
| GATCACCACGGTGATC ((((((....)))))) | -41.4 | 62.9 |
| GCCTCCGAAAGGACCGGC ((((((....)))..))) | -25 | 43.1 |
| GATCCAAGTATGGATC ((((((....)))))) | -36.5 | 50.3 |
| GTACGCCGAAAGGCTTAC (((.(((....))).))) | -21.5 | 46.3 |
| GGACGGAAACGTCC (((((....))))) | -31.9 | 66.4 |
| GCCGGGCCGAAAGGCGGC (((..(((....)))))) | -17.6 | 59.4 |
| GACTTGGGAAACTAGGTC (((.(.(....).).))) | -9.69 | 25.4 |
| GATCCACCCGTGGATC ((((((....)))))) | -40.4 | 57.9 |
| GCGTATGGAAACGTATGC ((.((.(....).)).)) | -26.1 | 34.8 |
| GCCGCTGCGAAAGCAGGC (((..(((....)))))) | -9.88 | 65.1 |
| GATCTGACCACAGATC ((((((....)))))) | -36.3 | 49 |
| GATCTGATAACAGATC ((((((....)))))) | -35.7 | 47 |
| GTTGTAGGAAACTATGAC ((..(((....)))..)) | -14.1 | 26.6 |
| GATCGGTCAACCGATC ((((((....)))))) | -39.2 | 57.5 |
| GGATTGGAAACAATCC ((((((....)))))) | -36.7 | 55.5 |
| GCGTCTGAACGC ((((....)))) | -25.2 | 54 |
| GATCGACTGATCGATC ((((((....)))))) | -30.5 | 50.9 |
| GATCCCGTGGGGATC ((((((...)))))) | -32.4 | 64.5 |
| GGGCTTGGAAACAAGTCC ((.((((....)))).)) | -50.9 | 54.6 |
| GTTTTGGGAAACCAAGAC ((.((((....)))).)) | -24.6 | 39 |

| Sequence | folding enthalpy [1] [kcal/mol] | Tm [2] [°C] |
| --- | --- | --- |
| GGCCGGGCGAAAGCCGCC (((..(((....)))))) | -18.1 | 57.7 |
| GTATTTGGAAACGAATAC (((((.(....).))))) | -30.2 | 35.8 |
| GCCCATCGAAAGATAGGC (((.(((....))).))) | -30.5 | 47.2 |
| GCCCCCGAAAGGGCAGGC ((((((....)))..))) | -17.9 | 50.4 |
| GGCATCGAAAGATTAGCC ((((((....)))..))) | -28.2 | 43.7 |
| GGTTGCGAAAGCACTACC ((((((....)))..))) | -11.9 | 37.4 |
| GCGCGGCGAAAGCTGGGC ((.(.((....)).).)) | -32.4 | 67.2 |
| GGCGATGGAAACATTGCC (((.(((....))).))) | -47.2 | 55.2 |
| GCGTCCCCACGC ((((....)))) | -21 | 51.1 |
| GTGTTCACGAAAGTGCAC (((..(((....)))))) | -20.7 | 42.3 |
| GATCCCTAGTGGGATC ((((((....)))))) | -38.7 | 57 |
| GATCCTCCATAGGATC ((((((....)))))) | -33.5 | 51.1 |
| GCCACCCCGAAAGGGGGC (((..(((....)))))) | -11.4 | 55.8 |
| GATTTTACGAAAGTAATC (((..(((....)))))) | -13.6 | 26.3 |
| GTGCGTCGAAAGACACAC (((.(((....))).))) | -39 | 53.5 |
| GCCTGGGGAAACCTGGGC (((..((....))..))) | -32.3 | 50.3 |
| GCGGAACCCGC ((((...)))) | -20.8 | 53.8 |
| GTCAACGAAAGTTCTGAC ((((((....)))..))) | -13.3 | 25.9 |
| GTACGCGAAAGCGTTAC ((((((....))).))) | -11 | 46.8 |
| GTGTGTGAAAACACAC ((((((....)))))) | -36.7 | 64.3 |
| GATTCCGAAAGGAAGATC ((((((....)))..))) | -22.3 | 45.4 |
| GATTCGGGAAACCGAATC (((((((....))))))) | -47.5 | 60.4 |
